Test results reported in PubChem BioAssay.
The source made the active and inactive calls.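 How the source made its calls, unless noted: active means viability at or below 10% of carrier control in both of two separate runs; inconclusive means viability at or below 10% in only one of the two runs; inactive means the rest.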

Columns and labels:
[1] = reduced viability of SK-BR-3 breast cancer cells – cell-based, 24 h, human, pilot screen (AID 572); conditions: SK-BR-3 viability, CellTiter-Glo luminescence, at 10 µM, stronger effect = lower value;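 further: compound exposure lasted between 18 and 24 h rather than exactly 24 h; 100% = carrier-treated control wells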
[2] = HUVEC growth inhibition – cell-based, human, primary screen (AID 575;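 active means viability at or below 30% in both replicate assays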;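 further: 100% = median of untreated cell wells with 0.1% DMSO on each plate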); conditions: HUVEC proliferation, CellTiter-Glo luminescence, 72 h; at 10 µM; stronger effect = lower value
Procedure, shortened: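 Assay system: Primary human umbilical vein endothelial cells | Quantity: 1250 cells per well | Medium: Supplemented EBM, 2% fetal bovine serum | Detection: CellTiter-Glo luminescence measuring cellular ATP | Read-out: % viability vs DMSO wells | Plate: Collagen-coated 384-well format | Times: 72 h exposure, 37 °C, 5% CO2, 30 min RT equilibration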

[3] = H69AR cell proliferation blockers – human, duplicate replicates, primary screen (AID 580;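 active means viability at or under a set limit in both replicates, limit being median viability minus 3 SD, cut at about 48% in these data, passing the limit was not always enough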;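 further: 100% = mean luminescence of untreated wells and 0% = no signal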); conditions: H69AR lung tumor cells viability, ATP luminescence, 72 h; at 10 µM; stronger effect = lower value
[4] = MRP1 drug-resistance reversers in H69AR cells – cell-based, doxorubicin co-treatment, pilot screen (AID 601;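 active means viability loss from added drug above about 55%, and viability with drug at most 40%, in both replicates, limit read from the data, passing the limit was not always enough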); conditions: CellTiter-Glo, 72 h, at 10 µM; for differential viability (reversal): stronger effect = higher value
[5] = yeast transport mutant growth inhibition pilot in 384-well plates, post-Golgi transport modulator project (AID 636; in the data active means inhibition above about 31%); conditions: absorbance 615 nm, about 18 h, stronger effect = higher value
[6] = growth suppression of yeast trafficking mutant, preliminary HTS, modulators of trafficking downstream of Golgi apparatus project, 1536-format plate, OD 615 nm (AID 637; in the data active means inhibition above about 30%); conditions: yeast transport mutant growth, absorbance 615 nm, 18 h; stronger effect = higher value
[7] = H69AR cells + 2 uM doxorubicin, measured here: viability with 2 uM doxorubicin, stronger effect = lower value
[8] = H69AR cells, compound alone cytotoxicity

| Compound | viability [1] | viability [2] | viability [3] | differential viability (reversal) ([4]; H69AR cells + 2 uM doxorubicin) | viability [4, 7] [%] | viability [4, 8] [%] | inhibition [5] | inhibition [6] |
| --- | --- | --- | --- | --- | --- | --- | --- | --- |
| NC(N)=NC(N)=NCCc1ccccc1 | 103% (inactive) | 104% (inactive) | 99.4% (inactive) | -0.22% (inactive) | 99.6 | 99.4 | 0.65% (inactive) | -0.67% (inactive) |
| Cc1ccc2nc3c(cc(C(=O)NCC4CCCO4)n3C)c(=O)n2c1 (stereo unspecified) | 134% (inactive) | 110% (inactive) | 94.9% (inactive) | 7.85% (inactive) | 87.1 | 94.9 | -0.96% (inactive) | 25.2% (inactive) |
| Cn1c(-c2ccc(F)cc2)cnc1SCC(=O)Nc1ccccc1N1CCOCC1 | 94% (inactive) | 103% (inactive) | 102% (inactive) | 12.9% (inactive) | 88.8 | 102 | -7.57% (inactive) | -4.55% (inactive) |
| CC(C)C12CN3CC(C(C)C)(CN(C1)C3c1ccc3c(c1)OCO3)C2=O (stereo unspecified) | 117% (inactive) | 91.8% (inactive) | 85.5% (inactive) | -0.655% (inactive) | 86.2 | 85.5 | -1.6% (inactive) | 0.18% (inactive) |
| CS(=O)(=O)NCC(c1cccnc1)N1CCN(c2ccc(F)cc2)CC1 (stereo unspecified) | 107% (inactive) | 113% (inactive) | 92.2% (inactive) | 0.865% (inactive) | 91.3 | 92.2 | -1.89% (inactive) | -3.45% (inactive) |
| NCCCCCc1nnc(SC/C=C/c2ccccc2)o1 | 99% (inactive) | 73.8% (inactive) | 89.9% (inactive) | 3.04% (inactive) | 86.9 | 89.9 | -6.85% (inactive) | 18.2% (inactive) |
| C=CCn1c(SCn2nnc3ccccc3c2=O)nnc1-c1ccc(Br)cc1 | 97% (inactive) | 94.2% (inactive) | 89.1% (inactive) | 7.09% (inactive) | 82 | 89.1 | 43.2% (active) | 31.6% (active) |
| COc1ccc(CN(CC(=O)NCC2CCCO2)C(=O)CCC(=O)Nc2cc(C)on2)cc1 (stereo unspecified) | 77% (inactive) | 95.1% (inactive) | 89.4% (inactive) | -4.07% (inactive) | 93.4 | 89.4 | 4.53% (inactive) | 9.27% (inactive) |
| Cc1cc(C)c2nc(C(F)(F)F)nc(NCCCN3CCCC3=O)c2c1 | 113% (inactive) | 51.4% (inactive) | 83.7% (inactive) | -9.04% (inactive) | 92.7 | 83.7 | -4.38% (inactive) | 0.65% (inactive) |
| O=C(Nc1ccc(N2CCOCC2)c(Cl)c1)c1ccc(Br)o1 | 91% (inactive) | 65.5% (inactive) | 20% (active) | -12.4% (inactive) | 32.4 | 20 | -3.7% (inactive) | 5.81% (inactive) |
| C#CCSc1nc(-c2cccs2)ccc1C#N | 91% (inactive) | 95.1% (inactive) | 71.4% (inactive) | -22.5% (inactive) | 93.9 | 71.4 | -0.96% (inactive) | 21.8% (inactive) |
| C=CCN1C(=O)C2(/C(=C(\O)c3ccc4c(c3)OCCO4)C(=O)C(=O)N2CCCOC)c2ccccc21 (stereo unspecified) | 109% (inactive) | 96.6% (inactive) | 95.9% (inactive) | 11.2% (inactive) | 84.7 | 95.9 | -8.36% (inactive) | 0.48% (inactive) |
| CCCN(CCC)C(=O)C(CCC(=O)O)NC(=O)c1ccccc1 (stereo unspecified) | 108% (inactive) | 94.9% (inactive) | 105% (inactive) | 9.32% (inactive) | 95.9 | 105 | -5.32% (inactive) | 2.33% (inactive) |
| CCOC(=O)c1ccc(CNC(=O)C(Cc2c[nH]c3ccccc23)NC(C)=O)o1 (stereo unspecified) | 90% (inactive) | 90.3% (inactive) | 101% (inactive) | 8.63% (inactive) | 92.3 | 101 | -6.99% (inactive) | 0.36% (inactive) |
| O=C(O)c1cccc(NC(=O)C23CC4CC(C2)CC(n2cnc(Cl)n2)(C4)C3)c1 | 122% (inactive) | 105% (inactive) | 96.9% (inactive) | 5.78% (inactive) | 91.1 | 96.9 | -1.95% (inactive) | 0.98% (inactive) |
| CCc1c(C)nc2ncnn2c1N1CCC(C(=O)NCc2cccc(OC)c2)CC1 | 134% (inactive) | 85.8% (inactive) | 89.9% (inactive) | -9.81% (inactive) | 99.7 | 89.9 | -3.7% (inactive) | -1.29% (inactive) |
| Cc1cc(C)n(Cc2cc(C)c(Cn3nc(C)cc3C)cc2C)n1 | 99% (inactive) | 101% (inactive) | 106% (inactive) | 12.2% (inactive) | 93.9 | 106 | -4.73% (inactive) | 1.64% (inactive) |
| COc1ccc(C/C(O)=C(\C#N)c2nc3ccccc3s2)cc1 | 86% (inactive) | 48.8% (inactive) | 83.1% (inactive) | -8.21% (inactive) | 91.3 | 83.1 | -2.93% (inactive) | 0.36% (inactive) |
| CC(=O)N1CCc2cc(S(=O)(=O)NCCC(=O)NC3CCCc4ccccc43)ccc21 (stereo unspecified) | 113% (inactive) | 112% (inactive) | 88.9% (inactive) | -1.16% (inactive) | 90 | 88.9 | -4% (inactive) | -3.27% (inactive) |

| Compound | viability [1] | viability [2] | viability [3] | differential viability (reversal) ([4]; H69AR cells + 2 uM doxorubicin) | viability [4, 7] [%] | viability [4, 8] [%] | inhibition [5] | inhibition [6] |
| --- | --- | --- | --- | --- | --- | --- | --- | --- |
| O=C(CSc1nnc(Cc2ccccc2)n1-c1cccc(Cl)c1)N1CCOCC1 | 106% (inactive) | 94.2% (inactive) | 85.6% (inactive) | 4.24% (inactive) | 81.3 | 85.6 | -4.8% (inactive) | -7.64% (inactive) |
| COc1ccccc1-c1nnc(NC(=O)c2ccc(S(=O)(=O)N(C)Cc3ccccc3)cc2)o1 | 85% (inactive) | 23.9% (active) | 19.2% (active) | -25.1% (inactive) | 44.3 | 19.2 | 1.3% (inactive) | 6.56% (inactive) |
| CCOc1ccc(NC(=O)COC(=O)Cn2cnnn2)cc1OCC | 86% (inactive) | 106% (inactive) | 107% (inactive) | -0.92% (inactive) | 108 | 107 | 1.23% (inactive) | -0.36% (inactive) |
| N#CC1=C(N)OC2=C(C(=O)CCC2)C1CCc1ccccc1 (stereo unspecified) | 98% (inactive) | 91.9% (inactive) | 103% (inactive) | 14.2% (inactive) | 89.3 | 103 | -6.08% (inactive) | 1.64% (inactive) |
| O=C(NCC1CCCO1)c1cc(-c2ccncc2)nc2ccc(S(=O)(=O)N3CCOCC3)cc12 (stereo unspecified) | 106% (inactive) | 111% (inactive) | 95.8% (inactive) | 8.86% (inactive) | 87 | 95.8 | -7.87% (inactive) | 4.18% (inactive) |
| CCOc1ccc2[nH]c(O)c(NC(C)=O)c2c1 | 95% (inactive) | 100% (inactive) | 94.8% (inactive) | 0.61% (inactive) | 94.1 | 94.8 | -4.86% (inactive) | 0.91% (inactive) |
| COCC(=O)Nc1cc(OC)ccc1OC | 83% (inactive) | 89% (inactive) | 102% (inactive) | 5.8% (inactive) | 96.1 | 102 | -2.86% (inactive) | 0.66% (inactive) |
| O=C1NC(=O)C(c2ccccc2)(c2ccccc2)N1 | 111% (inactive) | 75.6% (inactive) | 98% (inactive) | 7.3% (inactive) | 90.7 | 98 | 2.86% (inactive) | -1% (inactive) |
| Cc1ccc(-c2nnc(SCC(=O)N3c4ccccc4NC(=O)C3(C)C)n2N)cc1 | 65% (inactive) | 105% (inactive) | 98% (inactive) | 6.49% (inactive) | 91.5 | 98 | -3.38% (inactive) | 0.36% (inactive) |
| COc1cccc(-c2csc(N3CCN(CC(=O)Nc4ccc5c(c4)OCO5)CC3)n2)c1 | 106% (inactive) | 78.9% (inactive) | 80.3% (inactive) | -1.21% (inactive) | 81.5 | 80.3 | -2.34% (inactive) | 0% (inactive) |
| CC1=NS(=O)(=O)c2cc(Cl)ccc2N1 | 119% (inactive) | 89.4% (inactive) | 94.4% (inactive) | 7.28% (inactive) | 87.1 | 94.4 | -1.17% (inactive) | 4.67% (inactive) |
| Cc1cc(=O)n(CCO)c(O)c1C#N | 81.5% (inactive) | 107% (inactive) | 95.1% (inactive) | -5.74% (inactive) | 101 | 95.1 | -3.95% (inactive) | 22.8% (inactive) |
| C1CNCCNCCNCCN1 | 101% (inactive) | 113% (inactive) | 95.7% (inactive) | 0.16% (inactive) | 95.5 | 95.7 | -0.26% (inactive) | 2.83% (inactive) |
| O=C(NCc1cccnc1)/C(=N\O)c1ccccc1 | 73% (inactive) | 111% (inactive) | 98.8% (inactive) | 13.2% (inactive) | 85.6 | 98.8 | -6.08% (inactive) | -3.82% (inactive) |
| CCCCNC(=O)c1nnn(-c2ccccc2)c1N | 88% (inactive) | 113% (inactive) | 92.2% (inactive) | -0.63% (inactive) | 92.8 | 92.2 | 4.03% (inactive) | 2.3% (inactive) |
| O=C(c1nn2cccnc2c1Cl)N1CCN(c2ccccc2)CC1 | 66% (inactive) | 102% (inactive) | 108% (inactive) | 10.1% (inactive) | 97.8 | 108 | -6.99% (inactive) | 3.82% (inactive) |
| C/C(Nc1cccc(F)c1)=C(/C#N)C(N)=O | 107% (inactive) | 122% (inactive) | 99.2% (inactive) | 5.34% (inactive) | 93.9 | 99.2 | -4.32% (inactive) | -5.64% (inactive) |
| CC1CCCN(S(=O)(=O)c2ccc(C(=O)Nc3nnc(-c4ccccc4Cl)o3)cc2)C1 (stereo unspecified) | 87% (inactive) | 11.1% (active) | 18.9% (active) | -19% (inactive) | 37.9 | 18.9 | 11.6% (inactive) | 6.56% (inactive) |
